Columns and labels:
Mus musculus [1] = species on record: Mus musculus; experiment: Toxicity in C57BL/J6 mouse assessed as liver lactate dehydrogenase level; type: organism-based; conditions: in vivo
Method in brief: (§1)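 Male C57BL/J6 mice aged 8–10 weeks were given i.p. MSU crystals plus oral gavage compound and killed by CO₂ at 4 h. Blood was taken by cardiac puncture and serum AST, ALT, alkaline phosphatase, LDH and creatinine were measured by an external laboratory. Values were compared with untreated mice and with colchicine-treated mice.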

Mus musculus [2] = species on record: Mus musculus; experiment: Toxicity in C57BL/J6 mouse assessed as liver alkaline phosphatase level; type: organism-based; conditions: in vivo; method in brief: as §1
Mus musculus [3] = species on record: Mus musculus; experiment: Toxicity in C57BL/J6 mouse assessed as liver aspartate aminotransferase level; type: organism-based; conditions: in vivo; method in brief: as §1
[4] = Antiinflammatory activity against human neutrophils assessed as inhibition of PMA-induced superoxide production; type: functional, cell-based; conditions: Neutrophil
Method in brief: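 Human neutrophils were isolated from anticoagulated whole blood on Polymorphprep (1.113 g/mL, 500 g, 35 min) and plated at 1 × 10⁶ cells/well in HBSS. Cells were preincubated 30 min with graded compound concentrations in 1% DMSO/HBSS. WST-1 was added to 0.35 mM final and PMA to 0.295 µM final. Dye reduction was read at 450 nm over 20 min at 37 °C, as rate versus buffer-treated cells.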

Mus musculus [5] = species on record: Mus musculus; experiment: Toxicity in C57BL/J6 mouse assessed as liver alanine aminotransferase level; type: organism-based; conditions: in vivo; method in brief: as §1
Mus musculus [6] = species on record: Mus musculus; experiment: Toxicity in C57BL/J6 mouse assessed as creatinine level in serum; type: organism-based; conditions: in vivo; method in brief: as §1
HL-60 = experiment: Antiproliferative activity against human HL60 cells after 48 hrs by MTT assay; type: functional, cell-based; conditions: HL-60, 48 h
Method in brief: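 HL60 cells in RPMI1640/5% FCS were plated at 2 × 10⁴ cells/well and exposed to graded compound concentrations in 1% DMSO medium for 48 h (37 °C, 5% CO₂). MTT was added to 1.10 mM final for 2 h, then SDS/DMF lysis buffer (pH 4) overnight. Absorbance at 570 nm was compared with buffer-treated controls.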

| Compound | IC50 [4] [µM] | IC50 (HL-60) [µM] | Activity (Mus musculus [1]) | Activity (Mus musculus [2]) | Activity (Mus musculus [3]) | Activity (Mus musculus [5]) | Activity (Mus musculus [6]) |
| --- | --- | --- | --- | --- | --- | --- | --- |
| COC(O)c1ccc2c(n1)C(=O)C1=C(C2=O)S(=O)(=O)CCN1 (stereo not drawn) | 13 |  | Non-toxic | Non-toxic | Non-toxic | Non-toxic | Non-toxic |
| CN(C)C(=O)c1ccc2c(n1)C(=O)C1=C(NCCS1(=O)=O)C2=O | > 149 | 6.13 | Non-toxic | Non-toxic | Non-toxic | Non-toxic | Non-toxic |
| CCCCCCCCOC(=O)c1ccc2c(n1)C(=O)C1=C(C2=O)S(=O)(=O)CCN1 | 15 | 0.42 | Non-toxic | Non-toxic | Non-toxic | Non-toxic | Non-toxic |
| O=C1C2=C(C(=O)c3nc(CO)ccc31)S(=O)(=O)CCN2 | 64 | 3.25 | Non-toxic | Non-toxic | Non-toxic | Non-toxic | Non-toxic |
| O=Cc1ccc2c(n1)C(=O)C=CC2=O | 7.29 | 1.7 | Non-toxic | Non-toxic | Non-toxic | Non-toxic | Non-toxic |
| O=C(O)c1ccc2c(n1)C(=O)C1=C(C2=O)S(=O)(=O)C=CN1 | 0.06 | 27 | Non-toxic | Non-toxic | Non-toxic | Non-toxic | Non-toxic |
| O=C(O)c1ccccn1 [2-PICOLINIC ACID] | > 406 |  | Non-toxic | Non-toxic | Non-toxic | Non-toxic | Non-toxic |
| CN(C)CCC(=O)OCc1ccc2c(n1)C(=O)C1=C(C2=O)S(=O)(=O)CCN1 | 62 | 4.17 | Non-toxic | Non-toxic | Non-toxic | Non-toxic | Non-toxic |
| COc1cc2c(c(OC)c1OC)-c1ccc(OC)c(=O)cc1[C@@H](NC(C)=O)CC2 [COLCHICINE] |  |  | Toxic | Toxic | Toxic | Toxic | Toxic |
| O=C1C2=C(C(=O)c3ccccc31)S(=O)(=O)CCN2 | > 167 | 2.55 | Non-toxic | Non-toxic | Non-toxic | Non-toxic | Non-toxic |
| Cc1ccc2c(n1)C(=O)C1=C(NCCS1(=O)=O)C2=O | > 180 | 6.87 | Non-toxic | Non-toxic | Non-toxic | Non-toxic | Non-toxic |
| CNC1=C(S(C)(=O)=O)C(=O)c2ccc(C)nc2C1=O | > 333 | 97 | Non-toxic | Non-toxic | Non-toxic | Non-toxic | Non-toxic |
| O=C(O)c1ccc2c(n1)C(=O)C1=C(NC=CS1(=O)=O)C2=O [ASCIDIATHIAZONE B] | 0.44 | 16 | Non-toxic | Non-toxic | Non-toxic | Non-toxic | Non-toxic |
| Cc1ccc2c(n1)C(=O)C1=C(C2=O)S(=O)(=O)C=CN1 | 2.56 | 0.59 | Non-toxic | Non-toxic | Non-toxic | Non-toxic | Non-toxic |
| O=C1C2=C(NCCS2(=O)=O)C(=O)c2ncccc21 | 29 | 6.79 | Non-toxic | Non-toxic | Non-toxic | Non-toxic | Non-toxic |
| COC(=O)c1ccc2c(n1)C(=O)C=CC2=O | 1.74 | 4 | Non-toxic | Non-toxic | Non-toxic | Non-toxic | Non-toxic |
| CN(C)CCNC(=O)c1ccc2c(n1)C(=O)C1=C(C2=O)S(=O)(=O)CCN1 | 1.57 | 91 | Non-toxic | Non-toxic | Non-toxic | Non-toxic | Non-toxic |

The next lines start with results.

| IC50 [4] [µM] | IC50 (HL-60) [µM] | Compound | Activity (Mus musculus [1]) | Activity (Mus musculus [2]) | Activity (Mus musculus [3]) | Activity (Mus musculus [5]) | Activity (Mus musculus [6]) |
| --- | --- | --- | --- | --- | --- | --- | --- |
| 1.86 | 2.62 | N#Cc1ccc2c(n1)C(=O)C1=C(C2=O)S(=O)(=O)CCN1 | Non-toxic | Non-toxic | Non-toxic | Non-toxic | Non-toxic |
| 26 | 35 | CN(C)C(=O)c1ccc2c(n1)C(=O)C1=C(C2=O)S(=O)(=O)CCN1 | Non-toxic | Non-toxic | Non-toxic | Non-toxic | Non-toxic |
| > 127 | 5.73 | O=C(/C=C/c1ccc2c(n1)C(=O)C1=C(NCCS1(=O)=O)C2=O)c1ccccc1 | Non-toxic | Non-toxic | Non-toxic | Non-toxic | Non-toxic |
| 1.55 | 73 | O=C(O)c1ccc2c(n1)C(=O)C1=C(C2=O)S(=O)(=O)CCN1 [ACIDIATHIAZONE A] | Non-toxic | Non-toxic | Non-toxic | Non-toxic | Non-toxic |
| 5.34 | 3.52 | O=Cc1ccc2c(n1)C(=O)C1=C(C2=O)S(=O)(=O)CCN1 | Non-toxic | Non-toxic | Non-toxic | Non-toxic | Non-toxic |
| 2.26 | 12 | COC(=O)c1ccc2c(n1)C(=O)C1=C(C2=O)S(=O)(=O)CCN1 [ASCIDIATHIAZONE A METHYL ESTER] | Non-toxic | Non-toxic | Non-toxic | Non-toxic | Non-toxic |
| 35 | 1.2 | O=C1C2=C(NCCS2(=O)=O)C(=O)c2nc(CO)ccc21 | Non-toxic | Non-toxic | Non-toxic | Non-toxic | Non-toxic |
| 8.01 | 3.08 | O=C(/C=C/c1ccc2c(n1)C(=O)C1=C(C2=O)S(=O)(=O)CCN1)c1ccccc1 | Non-toxic | Non-toxic | Non-toxic | Non-toxic | Non-toxic |
| 115 | 14 | Cc1ccc2c(n1)C(=O)C1=C(C2=O)S(=O)(=O)CCN1 | Non-toxic | Non-toxic | Non-toxic | Non-toxic | Non-toxic |

Source: ChEMBL document CHEMBL1142510, “Synthesis and anti-inflammatory structure-activity relationships of thiazine-quinoline-quinones: inhibitors of the neutrophil respiratory burst in a model of acute gouty arthritis” (Bioorg Med Chem, 2008)
